Experimental data published in ChEMBL document CHEMBL1143832, “EDP-420, a bicyclolide (bridged bicyclic macrolide), is active against Mycobacterium avium” (Antimicrob Agents Chemother, 2007).
Values after ≈ are worked out from the molar mass of the structure shown. Active and inactive are the calls of the source. No cut-off for these calls is given here.

Tests used:
[1] = system: Mycobacterium avium; experiment: Antimicrobial activity against macrolide-susceptible Mycobacterium avium by radiometric broth […] method; assay type: functional
Outline: (§1)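 MAC clinical blood isolates from AIDS patients; 5–10 colonies from 7H11 agar into 7H9 broth, inoculum ~5 × 10^4 CFU/ml by McFarland no. 1. Radiometric (BACTEC) broth […], T100 analysis. Controls: undiluted drug-free, 1:100 and 1:1,000 diluted inoculum, boiled-bacteria vial. Observation ~7 days. MIC range, MIC50 and MIC90 reported (susceptible n = 24; resistant n = 6).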

[2] = system: Mycobacterium avium; experiment: Antimicrobial activity against macrolide-resistant Mycobacterium avium radiometric broth […] method; assay type: functional; outline: as §1
[3] = system: Mycobacterium avium complex sp.; experiment: Antimicrobial activity against Mycobacterium avium complex 101 infected C57BL/6 beige mouse liver assessed as bacterial load at 100 mg/kg once daily 6 days a week for 4 weeks; assay type: functional
Outline: (§2)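 Female C57BL/6 beige mice, about 20 g, infected intravenously with about 3 × 10^7 MAC 101. Baseline mice harvested at 1 week, when treatment started: once daily, 6 days/week, for 4 weeks, alongside diluent-treated controls. Liver and spleen homogenized, diluted and plated on 7H10 agar, with CFU counted after 10 days at 37°C and expressed per gram. Student's t test.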

[4] = system: Mycobacterium avium complex sp.; experiment: Antimicrobial activity against Mycobacterium avium complex 101 infected C57BL/6 beige mouse spleen assessed as bacterial load at 100 mg/kg once daily 6 days a week for 4 weeks; assay type: functional; outline: as §2
[5] = system: Mycobacterium avium complex sp.; experiment: Antimicrobial activity against clarithromycin resistant-Mycobacterium avium complex 101 infected C57BL/6 beige mouse liver assessed as bacterial load at 100 mg/kg once daily 6 days a week for 4 weeks; assay type: functional
Outline: (§3)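 Female beige mice (~20 g) infected intravenously with ~3 × 107 clarithromycin-resistant MAC 101 (from spleen of clarithromycin-treated MAC 101-infected mouse). Treatment started 1 week post-infection, once daily, 6 days/week, 4 weeks. Baseline mice harvested at 1 week; diluent-treated controls in parallel. Liver and spleen homogenized, diluted, plated on 7H10 agar, CFU counted after 10 days at 37°C. Mean CFU/g ± SEM.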

[6] = system: Mycobacterium avium complex sp.; experiment: Antimicrobial activity against clarithromycin resistant-Mycobacterium avium complex 101 infected C57BL/6 beige mouse spleen assessed as bacterial load at 100 mg/kg once daily 6 days a week for 4 weeks; assay type: functional; outline: as §3
[7] = system: Mycobacterium avium complex sp.; experiment: Antimicrobial activity against Mycobacterium avium complex 101 infected C57BL/6 beige mouse liver assessed as bacterial load at 40 mg/kg once daily 6 days a week for 4 weeks; assay type: functional; outline: as §2
[8] = system: Mycobacterium avium complex sp.; experiment: Antimicrobial activity against Mycobacterium avium complex 101 infected C57BL/6 beige mouse spleen assessed as bacterial load at 40 mg/kg once daily 6 days a week for 4 weeks; assay type: functional; outline: as §2
[9] = system: Mycobacterium avium complex sp.; experiment: Antimicrobial activity against clarithromycin resistant-Mycobacterium avium complex 101 infected C57BL/6 beige mouse liver assessed as bacterial load at 40 mg/kg once daily 6 days a week for 4 weeks; assay type: functional; outline: as §3
[10] = system: Mycobacterium avium complex sp.; experiment: Antimicrobial activity against clarithromycin resistant-Mycobacterium avium complex 101 infected C57BL/6 beige mouse spleen assessed as bacterial load at 40 mg/kg once daily 6 days a week for 4 weeks; assay type: functional; outline: as §3
[11] = system: Mycobacterium avium complex sp.; experiment: Antimicrobial activity against Mycobacterium avium complex 101 infected C57BL/6 beige mouse spleen assessed as bacterial load after 8 weeks; assay type: functional
[12] = system: Mycobacterium avium complex sp.; experiment: Antimicrobial activity against Mycobacterium avium complex 101 infected C57BL/6 beige mouse spleen assessed as bacterial load after 12 weeks; assay type: functional
[13] = Cmax in mouse serum at 15 mg/kg, po; assay type: ADME, organism-based; set-up: dose 15 mg/kg, route oral
[14] = Tmax in mouse serum at 15 mg/kg, po; assay type: ADME, organism-based; set-up: dose 15 mg/kg, route oral
[15] = Half life in mouse serum at 15 mg/kg, po; assay type: ADME, organism-based; set-up: dose 15 mg/kg, route oral
[16] = system: Mycobacterium avium complex sp.; experiment: Antibacterial activity against Mycobacterium avium complex 101 in U937 cells at 0.5 ug/ml after 4 days; conditions: U-937

SMILES | MIC50 [1] [µg/mL] | MIC90 [1] [µg/mL] | MIC [2] [µg/mL] | CFU [3] | CFU [4] | CFU [5] | CFU [6] | CFU [7] | CFU [8] | CFU [9] | CFU [10] | CFU [11] | CFU [12] | Cmax [13] [ng/mL] | Tmax [14] [h] | half-life [15] [h] | Activity [16]
CC[C@H]1OC(=O)[C@H](C)[C@@H](O[C@H]2C[C@@](C)(OC)[C@@H](O)[C@H](C)O2)[C@H](C)[C@@H](O[C@@H]2O[C@H](C)C[C@H](N(C)C)[C@H]2O)[C@](C)(O)C[C@@H](C)CN(C)[C@H](C)[C@@H](O)[C@]1(C)O [AZITHROMYCIN] | 16 (≈ 21.4 µM) | 16 (≈ 21.4 µM) | > 512 |  |  |  |  |  |  |  |  |  |  |  |  |  | 
CC[C@H]1OC(=O)[C@H](C)[C@@H](O[C@H]2C[C@@](C)(OC)[C@@H](O)[C@H](C)O2)[C@H](C)[C@@H](O[C@@H]2O[C@H](C)C[C@H](N(C)C)[C@H]2O)[C@](C)(OC)C[C@@H](C)C(=O)[C@H](C)[C@@H](O)[C@]1(C)O [CLARITHROMYCIN] | 2 (≈ 2.67 µM) | 4 (≈ 5.35 µM) | > 64 | 2.8 10^7/g | 6.6 10^7/g | 2.8 10^8/g | 8 10^8/g |  |  |  |  |  |  |  |  |  | 
O[C@@H](c1cc(C(F)(F)F)nc2c(C(F)(F)F)cccc12)[C@H]1CCCCN1 [MEFLOQUINE] |  |  |  |  |  |  |  | 1.8 10^7/g | 4.8 10^7/g | 2.9 10^7/g | 4.6 10^7/g |  |  |  |  |  | 
CC[C@H]1OC(=O)[C@H](C)C(=O)[C@H](C)[C@@H](O[C@@H]2O[C@H](C)C[C@H](N(C)C)[C@H]2O)[C@@]2(C)C[C@@H](C)/C(=N\C(C)=O)[C@H](C)[C@@H](OC/C(=N\OCc3ccc(-n4cccn4)nc3)CO2)[C@]1(C)O [MODITHROMYCIN] | 4 (≈ 4.76 µM) | 8 (≈ 9.51 µM) | 32 (≈ 38 µM) | 7.1 10^6/g | 1.2 10^7/g | 1.7 10^8/g | 5.7 10^8/g |  |  | 2.5 10^8/g | 2.7 10^8/g | 2.3 10^5/g | 2.5 10^5/g | 2500 | 1.5 | 3.3 | Active
CC[C@H]1OC(=O)[C@H](C)C(=O)[C@H](C)[C@@H](O[C@@H]2O[C@H](C)C[C@H](N(C)C)[C@H]2O)[C@](C)(OC)C[C@@H](C)C(=O)[C@H](C)[C@H]2N(CCCCn3cnc(-c4cccnc4)c3)C(=O)O[C@]12C [TELITHROMYCIN] | 32 (≈ 39.4 µM) | > 64 |  |  |  |  |  |  |  |  |  |  |  | 5500 | 1 | 1.5 | 
